Data reported in ChEMBL document CHEMBL4689842, “EUbOPEN Chemogenomics Library wave 1” (2021).

System: Fibroblast
Assay: Multiplex assay against human fibroblast
Type: toxicity, cell-based
Method in brief: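 Hoechst33342, BioTracker Green Microtubule Cytoskeleton Dye, MitoTracker Red and Annexin V Alexa Fluor 680 were added to live cells at seeding, and imaging on a CQ1 microscope at 37°C and 5% CO2 followed compound addition. Gating by CellPathfinder machine learning separated cells into Hoechst high-intensity objects or normal cells, then normal cells into healthy, pyknosed or fragmented nuclei, then pyknosed cells into mitotic or apoptotic. Per cents of healthy-nucleus cells are reported for the tubulin, mitochondrial-mass and membrane-permeability phenotypes.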

[1] = 12 h, 1 µM, compound concentration 1 uM, replicate 1
[2] = 12 h, 1 µM, compound concentration 1 uM, replicate 2
[3] = 12 h, 10 µM, compound concentration 10 uM, replicate 1
[4] = 12 h, 10 µM, compound concentration 10 uM, replicate 2
[5] = 24 h, 1 µM, compound concentration 1 uM, replicate 1
[6] = 24 h, 1 µM, compound concentration 1 uM, replicate 2
[7] = 24 h, 10 µM, compound concentration 10 uM, replicate 1
[8] = 24 h, 10 µM, compound concentration 10 uM, replicate 2
[9] = 48 h, 1 µM, compound concentration 1 uM, replicate 1
[10] = 48 h, 1 µM, compound concentration 1 uM, replicate 2
[11] = 48 h, 10 µM, compound concentration 10 uM, replicate 1
[12] = 48 h, 10 µM, compound concentration 10 uM, replicate 2

## CN(C)C(=O)/C(C#N)=C/c1ccc(-c2nc3cnc4[nH]ccc4c3n2C2CCCCC2)o1
[1]
  Population Apoptotic (%): 67%
  Population Fragmented Nuclei (%): 27%
  Population Healthy Nuclei (%): 43%
  Population Hoechst High Intensity Objects (%): 19%
  Population Membrane Permeable-Phenotype (%): 26%
  Population Mitochondria Different-Phenotype (%): 17%
  Population Mitotic Cells (%): 32%
  Population Normal (%): 80%
  Population Pyknosed Nuclei (%): 29%
  Population Tubulin-Different-Phenotype (%): 36%
  Total Cell Count: 131
[2]
  Population Apoptotic (%): 57%
  Population Fragmented Nuclei (%): 4%
  Population Healthy Nuclei (%): 87%
  Population Hoechst High Intensity Objects (%): 2%
  Population Membrane Permeable-Phenotype (%): 2%
  Population Mitochondria Different-Phenotype (%): 6%
  Population Mitotic Cells (%): 42%
  Population Normal (%): 97%
  Population Pyknosed Nuclei (%): 7%
  Population Tubulin-Different-Phenotype (%): 24%
  Total Cell Count: 75
[3]
  Population Apoptotic (%): 51%
  Population Fragmented Nuclei (%): 28%
  Population Healthy Nuclei (%): 38%
  Population Hoechst High Intensity Objects (%): 61%
  Population Membrane Permeable-Phenotype (%): 22%
  Population Mitochondria Different-Phenotype (%): 11%
  Population Mitotic Cells (%): 48%
  Population Normal (%): 38%
  Population Pyknosed Nuclei (%): 32%
  Population Tubulin-Different-Phenotype (%): 65%
  Total Cell Count: 515
[4]
  Population Apoptotic (%): 18%
  Population Fragmented Nuclei (%): 20%
  Population Healthy Nuclei (%): 62%
  Population Hoechst High Intensity Objects (%): 54%
  Population Membrane Permeable-Phenotype (%): 13%
  Population Mitochondria Different-Phenotype (%): 63%
  Population Mitotic Cells (%): 81%
  Population Normal (%): 45%
  Population Pyknosed Nuclei (%): 17%
  Population Tubulin-Different-Phenotype (%): 70%
  Total Cell Count: 91
[5]
  Population Apoptotic (%): 43%
  Population Fragmented Nuclei (%): 34%
  Population Healthy Nuclei (%): 46%
  Population Hoechst High Intensity Objects (%): 14%
  Population Membrane Permeable-Phenotype (%): 33%
  Population Mitochondria Different-Phenotype (%): 5%
  Population Mitotic Cells (%): 56%
  Population Normal (%): 85%
  Population Pyknosed Nuclei (%): 19%
  Population Tubulin-Different-Phenotype (%): 41%
  Total Cell Count: 141
[6]
  Population Apoptotic (%): 54%
  Population Fragmented Nuclei (%): 5%
  Population Healthy Nuclei (%): 84%
  Population Hoechst High Intensity Objects (%): 4%
  Population Membrane Permeable-Phenotype (%): 2%
  Population Mitochondria Different-Phenotype (%): 10%
  Population Mitotic Cells (%): 45%
  Population Normal (%): 95%
  Population Pyknosed Nuclei (%): 9%
  Population Tubulin-Different-Phenotype (%): 36%
  Total Cell Count: 81
[7]
  Population Apoptotic (%): 35%
  Population Fragmented Nuclei (%): 27%
  Population Healthy Nuclei (%): 25%
  Population Hoechst High Intensity Objects (%): 61%
  Population Membrane Permeable-Phenotype (%): 28%
  Population Mitochondria Different-Phenotype (%): 18%
  Population Mitotic Cells (%): 64%
  Population Normal (%): 38%
  Population Pyknosed Nuclei (%): 47%
  Population Tubulin-Different-Phenotype (%): 64%
  Total Cell Count: 606
[8]
  Population Apoptotic (%): 44%
  Population Fragmented Nuclei (%): 28%
  Population Healthy Nuclei (%): 53%
  Population Hoechst High Intensity Objects (%): 54%
  Population Membrane Permeable-Phenotype (%): 12%
  Population Mitochondria Different-Phenotype (%): 49%
  Population Mitotic Cells (%): 55%
  Population Normal (%): 45%
  Population Pyknosed Nuclei (%): 17%
  Population Tubulin-Different-Phenotype (%): 45%
  Total Cell Count: 125
[9]
  Population Apoptotic (%): 52%
  Population Fragmented Nuclei (%): 33%
  Population Healthy Nuclei (%): 37%
  Population Hoechst High Intensity Objects (%): 15%
  Population Membrane Permeable-Phenotype (%): 24%
  Population Mitochondria Different-Phenotype (%): 8%
  Population Mitotic Cells (%): 47%
  Population Normal (%): 84%
  Population Pyknosed Nuclei (%): 29%
  Population Tubulin-Different-Phenotype (%): 46%
  Total Cell Count: 143
[10]
  Population Apoptotic (%): 100%
  Population Fragmented Nuclei (%): 24%
  Population Healthy Nuclei (%): 72%
  Population Hoechst High Intensity Objects (%): 10%
  Population Membrane Permeable-Phenotype (%): 14%
  Population Mitochondria Different-Phenotype (%): 5%
  Population Mitotic Cells (%): 0%
  Population Normal (%): 89%
  Population Pyknosed Nuclei (%): 2%
  Population Tubulin-Different-Phenotype (%): 24%
  Total Cell Count: 119
[11]
  Population Apoptotic (%): 37%
  Population Fragmented Nuclei (%): 28%
  Population Healthy Nuclei (%): 28%
  Population Hoechst High Intensity Objects (%): 62%
  Population Membrane Permeable-Phenotype (%): 30%
  Population Mitochondria Different-Phenotype (%): 11%
  Population Mitotic Cells (%): 62%
  Population Normal (%): 37%
  Population Pyknosed Nuclei (%): 42%
  Population Tubulin-Different-Phenotype (%): 57%
  Total Cell Count: 650
[12]
  Population Apoptotic (%): 57%
  Population Fragmented Nuclei (%): 31%
  Population Healthy Nuclei (%): 57%
  Population Hoechst High Intensity Objects (%): 43%
  Population Membrane Permeable-Phenotype (%): 9%
  Population Mitochondria Different-Phenotype (%): 9%
  Population Mitotic Cells (%): 42%
  Population Normal (%): 56%
  Population Pyknosed Nuclei (%): 11%
  Population Tubulin-Different-Phenotype (%): 62%
  Total Cell Count: 307
